The source made the active and inactive calls. The calls are words filed in the database; no cut-off is given here.
Legend:
Tubulin (Sus scrofa) [1] = biological target: T1, Tubulin (Sus scrofa) (UniProt P02554+P02550); test: Inhibition of porcine brain tubulin polymerization
[2] = Growth inhibition of human SCC4 cells after 48 hrs by sulforhodamine B assay; assay type: functional; settings: SCC-4, 48 h; for CC50: read-out: LC50 (the source's name)
In short: (§1)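 Cells grown in DMEM with 10% FBS and 50 μg/mL gentamicin. They were exposed for 48 h to at least six concentrations, and the SRB assay was the read-out. GI50 was taken from log concentration–response curves of 3–9 independent experiments, each run in triplicate. Values are ± SEM.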

SCC-4 [3] = test: Induction of mitotic arrest in human SCC4 cells assessed as increase number of cells with a rounded morphology at 55.6 uM after 18 hrs by immunofluorescence microscopy; assay type: functional, cell-based
HN5 = test: Growth inhibition of human HN5 cells after 48 hrs by sulforhodamine B assay; assay type: functional; settings: HN5, 48 h; in short: as §1
Tubulin (Sus scrofa) [4] = biological target: T1, Tubulin (Sus scrofa); test: Inhibition of porcine brain tubulin polymerization at 50 uM
[5] = Growth inhibition of human SCC25 cells after 48 hrs by sulforhodamine B assay; assay type: functional; settings: SCC-25, 48 h; for CC50: read-out: LC50 (the source's name); in short: as §1
SCC-4 [6] = test: Induction of cell cycle arrest in human SCC4 cells assessed as cells accumulation at G2/M phase after 18 hrs by propidium iodide-staining based flow cytometry; assay type: functional
In short: (§2)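 SCC-4 cells treated for 18 h with DMSO vehicle, 15 nM paclitaxel, or 1×, 2×, 3× or 4× LC50. Cells were stained with propidium iodide and cell-cycle distribution was read by flow cytometry. Three independent experiments.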

[7] = Growth inhibition of human HSC2 cells after 48 hrs by sulforhodamine B assay; assay type: functional; settings: HSC-2, 48 h; for CC50: read-out: LC50 (the source's name); in short: as §1
[8] = Growth inhibition of human HSC3 cells after 48 hrs by sulforhodamine B assay; assay type: functional; settings: HSC-3, 48 h; for CC50: read-out: LC50 (the source's name); in short: as §1
[9] = Growth inhibition of human CAL27 cells after 48 hrs by sulforhodamine B assay; assay type: functional; settings: CAL-27, 48 h; in short: as §1
SCC-4 [10] = test: Induction of cell cycle arrest in human SCC4 cells assessed as cells accumulation at G2/M phase at 4 times of LC50 concentration after 18 hrs by propidium iodide-staining based flow cytometry; assay type: functional; in short: as §2
SCC-4 [11] = test: Induction of mitotic arrest in human SCC4 cells assessed as punctuate and numerous spindles at 55.6 uM after 18 hrs by immunofluorescence microscopy; assay type: functional, cell-based
[12] = Growth inhibition of human SCC9 cells after 48 hrs by sulforhodamine B assay; assay type: functional; settings: SCC-9, 48 h; for CC50: read-out: LC50 (the source's name); in short: as §1
Tubulin (Sus scrofa) [13] = biological target: T1, Tubulin (Sus scrofa); test: Binding affinity to porcine brain tubulin relative to vinblastine
In short: (§3)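 Displacement of colchicine or vinblastine from purified tubulin, with the santalol at up to 7000-fold excess over the reference drug.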

Tubulin (Sus scrofa) [14] = biological target: T1, Tubulin (Sus scrofa); test: Binding affinity to porcine brain tubulin relative to colchicine; in short: as §3
SCC-4 [15] = test: Induction of mitotic arrest in human SCC4 cells assessed as increase number of cells with a rounded morphology at 61.2 uM after 18 hrs by immunofluorescence microscopy; assay type: functional, cell-based
SCC-4 [16] = test: Induction of mitotic arrest in human SCC4 cells assessed as large multipolar spindles at 61.2 uM after 18 hrs by immunofluorescence microscopy; assay type: functional, cell-based
SCC-4 [17] = test: Induction of cell cycle arrest in human SCC4 cells assessed as cells accumulation at G2/M phase at 3 times of LC50 concentration after 18 hrs by propidium iodide-staining based flow cytometry; assay type: functional; in short: as §2

T1 sequence (P02550 whole entry, looked up): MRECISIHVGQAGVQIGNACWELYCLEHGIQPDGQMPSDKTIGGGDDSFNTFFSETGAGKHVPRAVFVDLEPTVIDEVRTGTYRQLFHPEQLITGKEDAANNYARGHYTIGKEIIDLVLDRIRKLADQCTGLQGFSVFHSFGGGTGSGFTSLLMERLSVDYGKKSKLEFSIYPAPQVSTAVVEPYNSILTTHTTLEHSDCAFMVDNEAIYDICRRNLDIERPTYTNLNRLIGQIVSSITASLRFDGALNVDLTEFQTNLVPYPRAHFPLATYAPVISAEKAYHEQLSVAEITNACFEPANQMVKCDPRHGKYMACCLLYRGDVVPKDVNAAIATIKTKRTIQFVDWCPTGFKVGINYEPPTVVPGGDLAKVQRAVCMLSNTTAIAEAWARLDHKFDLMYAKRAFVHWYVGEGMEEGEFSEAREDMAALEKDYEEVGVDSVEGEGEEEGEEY
T1 sequence (P02554 whole entry, looked up): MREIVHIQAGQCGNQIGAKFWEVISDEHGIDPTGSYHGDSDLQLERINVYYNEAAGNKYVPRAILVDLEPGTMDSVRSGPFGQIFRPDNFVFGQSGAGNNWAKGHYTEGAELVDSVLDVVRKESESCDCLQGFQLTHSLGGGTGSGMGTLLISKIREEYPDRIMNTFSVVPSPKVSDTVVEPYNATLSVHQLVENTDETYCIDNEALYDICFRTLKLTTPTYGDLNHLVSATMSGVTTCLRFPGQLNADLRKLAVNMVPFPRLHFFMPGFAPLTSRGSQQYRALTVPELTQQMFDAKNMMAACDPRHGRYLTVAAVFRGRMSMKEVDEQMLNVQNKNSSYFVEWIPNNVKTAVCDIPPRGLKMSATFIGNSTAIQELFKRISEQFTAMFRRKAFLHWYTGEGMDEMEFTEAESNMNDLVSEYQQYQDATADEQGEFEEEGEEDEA

SMILES	GI50 [2]	TGI [2]	CC50 [2]	GI50 (HN5)	TGI (HN5)	inhibition (Tubulin (Sus scrofa) [4])	GI50 [5]	TGI [5]	CC50 [5]	Activity (SCC-4 [6])	GI50 [7]	TGI [7]	CC50 [7]	GI50 [8]	TGI [8]	CC50 [8]	GI50 [9]	TGI [9]	Activity (SCC-4 [10])	GI50 [12]	further results
C/C(=C/CC[C@]1(C)C2C[C@@H]3[C@H](C2)C31C)CO	4.5 µM	7.7 µM	14 µM	5.3 µM	8.2 µM	Active	3.5 µM	6 µM	11.6 µM	Dose-dependent effect	4.6 µM	9.2 µM	10.8 µM	3.9 µM	5.4 µM	7.7 µM	5.5 µM	7.6 µM	Active	3.4 µM	inhibition (Tubulin (Sus scrofa) [1]): Dose-dependent effect; Activity (SCC-4 [3]): Active; LC50 (HN5): 12.2 µM; LC50 [9]: 11 µM; Activity (SCC-4 [11]): Active; TGI [12]: 5.3 µM; CC50 [12]: 9 µM; fold change (FC) (Tubulin (Sus scrofa) [13]): > 7000; fold change (FC) (Tubulin (Sus scrofa) [14]): > 7000
C=C1[C@@H]2CC[C@@H](C2)[C@@]1(C)CC/C=C(/C)CO	5.8 µM	10 µM	14.3 µM	6.3 µM	9.6 µM	Active	4.2 µM	6.3 µM	11.1 µM	Dose-dependent effect	7.3 µM	9.4 µM	11.9 µM	4.4 µM	6.1 µM	9.1 µM	5.7 µM	8.4 µM	Active	4.2 µM	Activity (SCC-4 [15]): Active; Activity (SCC-4 [16]): Active; Activity (SCC-4 [17]): Active; TGI [12]: 6.8 µM; CC50 [12]: 14.5 µM; fold change (FC) (Tubulin (Sus scrofa) [13]): > 7000; fold change (FC) (Tubulin (Sus scrofa) [14]): > 7000
